According to ChEMBL document CHEMBL5036319, “Discovery of Novel Benzothiazepinones as Irreversible Covalent Glycogen Synthase Kinase 3β Inhibitors for the Treatment of Acute Promyelocytic Leukemia” (J Med Chem, 2021):
The source made the active and inactive calls. The calls are words filed in the database; no cut-off is given here.

Tests used:
[1] = tested on: MOLT-4; assay: Cytotoxicity against human MOLT-4 cells assessed as reduction in cell viability measured after 24 hrs by CCK-8 assay; format: functional, cell-based; conditions: MOLT-4, 24 h
Outline: (§1)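 Cells were grown in RPMI-1640 or high-glucose DMEM with 10% FBS at 37 °C, 5% CO2, and seeded at 3 × 10^4 cells/well. Exposure was 24 h across serial concentrations (0−1000 μM in the screen). […] Three independent experiments, mean ± SEM.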

[2] = tested on: Raji; assay: Cytotoxicity against human Raji cells assessed as reduction in cell viability measured after 24 hrs by CCK-8 assay; format: functional, cell-based; outline: as §1
[3] = tested on: NB-4; assay: Cytotoxicity against human NB-4 cells assessed as reduction in cell viability measured after 24 hrs by CCK-8 assay; format: functional, cell-based; conditions: NB-4, 24 h; outline: as §1
[4] = target: T1, Glycogen synthase kinase-3 beta (Homo sapiens, UniProt P49841); assay: Inhibition of recombinant human GSK-3beta using GS-2 peptide as substrate incubated for 30 mins in presence of ATP by kinase-glo luminescence assay
Target sequence in this assay (P49841 whole entry): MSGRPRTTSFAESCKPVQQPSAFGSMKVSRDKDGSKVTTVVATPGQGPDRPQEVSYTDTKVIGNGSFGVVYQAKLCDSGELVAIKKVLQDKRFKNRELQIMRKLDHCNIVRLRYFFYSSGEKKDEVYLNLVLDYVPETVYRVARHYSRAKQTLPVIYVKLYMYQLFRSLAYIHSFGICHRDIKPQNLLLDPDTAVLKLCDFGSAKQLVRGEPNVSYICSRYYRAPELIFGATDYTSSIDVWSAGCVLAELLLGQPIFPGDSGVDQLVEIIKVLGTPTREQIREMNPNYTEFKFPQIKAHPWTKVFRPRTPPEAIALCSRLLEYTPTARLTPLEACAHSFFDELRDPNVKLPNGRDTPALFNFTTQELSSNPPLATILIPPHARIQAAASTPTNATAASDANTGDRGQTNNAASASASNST

[5] = target: Glycogen synthase kinase-3 alpha (Homo sapiens) (UniProt P49840); assay: Inhibition of recombinant human GSK-3alpha at 100 uM by mobility shift assay relative to control
[6] = tested on: HL-60; assay: Cytotoxicity against human HL-60 cells assessed as reduction in cell viability measured after 24 hrs by CCK-8 assay; format: functional, cell-based; conditions: HL-60, 24 h; outline: as §1
[7] = target: Fibroblast growth factor receptor 1 (Homo sapiens) (UniProt P11362); assay: Inhibition of FGFR1 (unknown origin) at 100 uM incubated for 60 mins by ELISA relative to control
Chain of Fibroblast growth factor receptor 1 (Homo sapiens) (P11362 22-822 limits assumed): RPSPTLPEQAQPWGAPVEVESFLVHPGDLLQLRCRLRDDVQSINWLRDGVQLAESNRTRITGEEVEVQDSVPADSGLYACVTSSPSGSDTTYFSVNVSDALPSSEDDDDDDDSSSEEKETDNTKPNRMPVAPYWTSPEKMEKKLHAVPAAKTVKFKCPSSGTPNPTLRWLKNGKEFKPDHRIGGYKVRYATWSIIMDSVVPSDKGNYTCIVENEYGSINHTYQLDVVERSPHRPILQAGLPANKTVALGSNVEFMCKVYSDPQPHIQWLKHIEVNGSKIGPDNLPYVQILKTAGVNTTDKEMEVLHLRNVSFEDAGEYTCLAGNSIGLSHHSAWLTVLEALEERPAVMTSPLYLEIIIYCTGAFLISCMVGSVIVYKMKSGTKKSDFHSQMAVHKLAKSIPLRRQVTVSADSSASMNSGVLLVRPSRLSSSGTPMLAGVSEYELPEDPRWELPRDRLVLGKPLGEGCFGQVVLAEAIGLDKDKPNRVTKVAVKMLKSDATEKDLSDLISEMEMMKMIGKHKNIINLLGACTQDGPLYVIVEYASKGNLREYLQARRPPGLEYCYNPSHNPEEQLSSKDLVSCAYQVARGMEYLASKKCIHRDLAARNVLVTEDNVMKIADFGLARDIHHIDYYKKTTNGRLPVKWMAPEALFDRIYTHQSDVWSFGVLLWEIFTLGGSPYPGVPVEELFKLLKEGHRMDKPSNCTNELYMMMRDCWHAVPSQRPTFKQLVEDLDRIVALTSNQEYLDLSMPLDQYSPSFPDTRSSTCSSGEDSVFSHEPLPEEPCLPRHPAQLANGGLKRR
Outline: (§2)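 Tyrosine kinase ELISA on plates precoated with poly(Glu,Tyr) 4:1 substrate. Reaction used 10 μM ATP in buffer (50 mM HEPES pH 7.4, 50 mM MgCl2, 0.5 mM MnCl2, 0.2 mM Na3VO4, 1 mM DTT) with compound in 1% DMSO. Purified kinase started the reaction, 60 min at 37 °C. Detection by anti-phosphotyrosine PY99 then HRP anti-mouse IgG with o-phenylenediamine/H2O2. Read at 490 nm; inhibition = [1 − A490/A490 control] × 100%.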

[8] = target: Receptor tyrosine-protein kinase erbB-4 (Homo sapiens) (UniProt Q15303); assay: Inhibition of ERBB4 (unknown origin) at 100 uM incubated for 60 min by ELISA relative to control; outline: as §2
Chain of Receptor tyrosine-protein kinase erbB-4 (Homo sapiens) (Q15303 whole entry): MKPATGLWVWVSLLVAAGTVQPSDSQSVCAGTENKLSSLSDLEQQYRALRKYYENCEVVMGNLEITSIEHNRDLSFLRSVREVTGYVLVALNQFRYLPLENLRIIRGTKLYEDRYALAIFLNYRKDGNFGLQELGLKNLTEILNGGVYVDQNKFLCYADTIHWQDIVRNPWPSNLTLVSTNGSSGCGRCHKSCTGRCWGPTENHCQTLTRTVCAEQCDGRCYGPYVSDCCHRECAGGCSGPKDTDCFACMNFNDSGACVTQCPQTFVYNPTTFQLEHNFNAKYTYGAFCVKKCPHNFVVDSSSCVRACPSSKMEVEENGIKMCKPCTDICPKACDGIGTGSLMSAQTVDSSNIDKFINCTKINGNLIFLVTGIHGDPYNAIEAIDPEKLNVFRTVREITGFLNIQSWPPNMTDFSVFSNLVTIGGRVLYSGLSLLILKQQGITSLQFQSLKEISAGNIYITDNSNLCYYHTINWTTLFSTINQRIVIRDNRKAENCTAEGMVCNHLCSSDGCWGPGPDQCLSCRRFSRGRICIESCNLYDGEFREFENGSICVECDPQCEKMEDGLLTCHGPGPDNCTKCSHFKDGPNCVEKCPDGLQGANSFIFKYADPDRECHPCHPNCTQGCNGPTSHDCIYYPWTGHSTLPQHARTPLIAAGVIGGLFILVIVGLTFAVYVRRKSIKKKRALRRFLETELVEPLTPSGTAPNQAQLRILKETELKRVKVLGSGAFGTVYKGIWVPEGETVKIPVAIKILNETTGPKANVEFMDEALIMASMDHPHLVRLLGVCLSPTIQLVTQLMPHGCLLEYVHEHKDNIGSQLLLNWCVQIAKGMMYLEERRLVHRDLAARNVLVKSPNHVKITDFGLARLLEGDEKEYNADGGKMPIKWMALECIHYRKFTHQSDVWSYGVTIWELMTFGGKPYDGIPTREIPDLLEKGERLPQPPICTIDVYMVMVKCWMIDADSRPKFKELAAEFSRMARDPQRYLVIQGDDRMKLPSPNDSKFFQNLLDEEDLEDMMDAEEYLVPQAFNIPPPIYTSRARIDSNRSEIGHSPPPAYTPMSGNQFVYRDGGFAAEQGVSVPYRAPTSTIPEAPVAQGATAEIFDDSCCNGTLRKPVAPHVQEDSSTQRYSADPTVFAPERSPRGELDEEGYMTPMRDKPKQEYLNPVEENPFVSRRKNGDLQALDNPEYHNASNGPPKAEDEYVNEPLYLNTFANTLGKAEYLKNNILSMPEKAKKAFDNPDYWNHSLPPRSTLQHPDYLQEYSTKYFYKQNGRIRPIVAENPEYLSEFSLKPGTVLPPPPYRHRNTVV

[9] = target: Platelet-derived growth factor receptor beta (Homo sapiens) (UniProt P09619); assay: Inhibition of PDGFRbeta (unknown origin) at 100 uM incubated for 60 mins by ELISA relative to control; outline: as §2
[10] = target: Vascular endothelial growth factor receptor 2 (Homo sapiens) (UniProt P35968); assay: Inhibition of KDR (unknown origin) at 100 uM incubated for 60 mins by ELISA relative to control; outline: as §2
[11] = organism: Homo sapiens; assay: Inhibition of PKA (unknown origin) at 100 uM incubated for 60 mins by Millipore Kinase Profiler service relative to control
[12] = target: Platelet-derived growth factor receptor alpha (Homo sapiens) (UniProt P16234); assay: Inhibition of PDGFRalpha (unknown origin) at 100 uM incubated for 60 mins by ELISA relative to control; outline: as §2
Chain of Platelet-derived growth factor receptor alpha (Homo sapiens) (P16234 whole entry): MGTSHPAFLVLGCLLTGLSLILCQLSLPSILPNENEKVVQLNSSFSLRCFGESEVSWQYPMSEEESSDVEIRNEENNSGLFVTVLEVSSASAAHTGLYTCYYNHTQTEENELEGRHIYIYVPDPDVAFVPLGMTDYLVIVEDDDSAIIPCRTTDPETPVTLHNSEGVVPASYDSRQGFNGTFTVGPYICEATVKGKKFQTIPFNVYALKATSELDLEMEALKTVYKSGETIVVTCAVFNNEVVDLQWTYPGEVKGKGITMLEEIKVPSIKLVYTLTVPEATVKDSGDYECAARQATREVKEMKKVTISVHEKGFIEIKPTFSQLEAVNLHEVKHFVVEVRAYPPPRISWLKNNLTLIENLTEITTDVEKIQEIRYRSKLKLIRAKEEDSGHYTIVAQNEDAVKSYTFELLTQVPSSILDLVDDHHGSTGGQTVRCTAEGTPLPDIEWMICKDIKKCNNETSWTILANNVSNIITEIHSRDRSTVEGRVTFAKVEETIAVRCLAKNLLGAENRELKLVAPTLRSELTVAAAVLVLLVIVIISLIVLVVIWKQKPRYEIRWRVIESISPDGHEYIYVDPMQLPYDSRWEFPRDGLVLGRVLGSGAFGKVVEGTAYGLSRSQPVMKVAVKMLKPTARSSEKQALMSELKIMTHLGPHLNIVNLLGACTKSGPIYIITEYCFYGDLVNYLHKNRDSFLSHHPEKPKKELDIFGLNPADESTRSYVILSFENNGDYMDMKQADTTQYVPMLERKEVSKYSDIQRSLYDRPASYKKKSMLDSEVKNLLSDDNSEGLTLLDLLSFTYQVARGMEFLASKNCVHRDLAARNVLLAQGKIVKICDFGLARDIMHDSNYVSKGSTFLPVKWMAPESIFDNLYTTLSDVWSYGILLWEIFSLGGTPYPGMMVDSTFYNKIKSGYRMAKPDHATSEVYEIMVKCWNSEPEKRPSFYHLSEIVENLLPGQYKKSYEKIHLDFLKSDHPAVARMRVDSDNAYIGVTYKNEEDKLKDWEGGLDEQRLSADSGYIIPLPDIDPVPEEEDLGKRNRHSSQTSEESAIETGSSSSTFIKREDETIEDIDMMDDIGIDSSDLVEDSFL

[13] = target: Casein kinase 2 (Homo sapiens) (UniProt P67870+P68400+P19784+Q8NEV1); assay: Inhibition of CK2 (unknown origin) at 100 uM incubated for 60 mins by Millipore Kinase Profiler service relative to control
[14] = target: Mast/stem cell growth factor receptor Kit (Homo sapiens) (UniProt P10721); assay: Inhibition of c-Kit (unknown origin) at 100 uM incubated for 60 mins by ELISA relative to control; outline: as §2
[15] = target: Vascular endothelial growth factor receptor 1 (Homo sapiens) (UniProt P17948); assay: Inhibition of Flt-1 (unknown origin) at 100 uM incubated for 60 mins by ELISA relative to control; outline: as §2
Chain of Vascular endothelial growth factor receptor 1 (Homo sapiens) (P17948 whole entry): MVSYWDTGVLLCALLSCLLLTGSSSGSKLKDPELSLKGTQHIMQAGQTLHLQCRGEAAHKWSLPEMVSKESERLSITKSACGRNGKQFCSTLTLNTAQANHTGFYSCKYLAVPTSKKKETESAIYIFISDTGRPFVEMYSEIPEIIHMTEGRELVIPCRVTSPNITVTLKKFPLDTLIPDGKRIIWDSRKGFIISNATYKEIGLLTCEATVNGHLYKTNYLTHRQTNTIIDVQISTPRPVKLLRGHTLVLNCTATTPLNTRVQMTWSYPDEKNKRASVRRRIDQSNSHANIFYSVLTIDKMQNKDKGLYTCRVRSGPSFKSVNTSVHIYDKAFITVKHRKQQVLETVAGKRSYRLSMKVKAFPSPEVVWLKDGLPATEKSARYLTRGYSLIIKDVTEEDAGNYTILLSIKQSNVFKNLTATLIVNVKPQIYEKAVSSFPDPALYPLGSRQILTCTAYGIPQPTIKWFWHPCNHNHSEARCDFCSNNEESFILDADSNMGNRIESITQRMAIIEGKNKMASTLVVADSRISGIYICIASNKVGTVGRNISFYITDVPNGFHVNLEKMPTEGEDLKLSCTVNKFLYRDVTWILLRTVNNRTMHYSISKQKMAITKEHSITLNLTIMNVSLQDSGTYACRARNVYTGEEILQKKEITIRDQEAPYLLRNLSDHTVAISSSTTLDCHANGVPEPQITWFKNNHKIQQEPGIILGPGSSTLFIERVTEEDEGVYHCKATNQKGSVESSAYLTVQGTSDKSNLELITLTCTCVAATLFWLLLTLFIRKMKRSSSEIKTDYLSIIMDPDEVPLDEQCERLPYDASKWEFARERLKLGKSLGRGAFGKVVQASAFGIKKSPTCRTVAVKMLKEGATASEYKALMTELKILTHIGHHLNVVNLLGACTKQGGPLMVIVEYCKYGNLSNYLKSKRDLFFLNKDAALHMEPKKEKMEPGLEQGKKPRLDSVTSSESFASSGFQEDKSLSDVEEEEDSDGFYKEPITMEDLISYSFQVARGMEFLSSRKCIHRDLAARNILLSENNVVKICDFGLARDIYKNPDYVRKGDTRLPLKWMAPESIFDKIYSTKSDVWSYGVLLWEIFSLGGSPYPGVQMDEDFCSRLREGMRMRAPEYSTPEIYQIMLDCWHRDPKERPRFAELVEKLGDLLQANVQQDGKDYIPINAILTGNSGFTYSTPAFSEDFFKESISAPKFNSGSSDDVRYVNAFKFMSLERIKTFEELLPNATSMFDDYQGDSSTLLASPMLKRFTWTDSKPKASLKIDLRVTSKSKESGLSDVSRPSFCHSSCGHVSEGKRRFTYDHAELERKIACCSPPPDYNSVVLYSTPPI

[16] = target: Proto-oncogene tyrosine-protein kinase receptor Ret (Homo sapiens) (UniProt P07949); assay: Inhibition of RET (unknown origin) at 100 uM incubated for 60 mins by ELISA relative to control; outline: as §2
[17] = Cytotoxicity against human L02 cells assessed as cell viability at 0 to 50 uM incubated for 24 hrs by CCK-8 assay relative to control; format: cell-based; conditions: dose 0-50 µM, read-out: Activity
Outline: (§3)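 HUVEC and LO2 normal cells were cultured in RPMI-1640 or DMEM with 10% FBS at 37 °C, 5% CO2, and seeded at 3 × 10^4 cells/well. They were exposed for 24 h to graded concentrations. CCK-8 incubation was 3 h at 37 °C, with A450 read and viability expressed versus untreated control. Three independent experiments, mean ± SEM.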

[18] = Cytotoxicity against HUVEC assessed as cell viability at 0 to 50 uM incubated for 24 hrs by CCK-8 assay relative to control; format: cell-based; conditions: human, dose 0-50 µM, read-out: Activity; outline: as §3
[19] = tested on: NB4-DR1; assay: Antiproliferative activity against human NB4-DR1 cells assessed as reduction in cell viability incubated for 24 hrs by CCK-8 assay; format: functional, cell-based; conditions: NB4-DR1, 24 h; outline: as §1
[20] = target: Fibroblast growth factor receptor 1 (Homo sapiens) (UniProt P11362); assay: Inhibition of FGFR1 (unknown origin) incubated for 60 mins by ELISA; conditions: dose 100.0 µM
[21] = target: T1, Glycogen synthase kinase-3 beta; assay: Non-competitive inhibition of recombinant human GSK-3beta using GS-2 peptide as substrate at 2 to 4 uM incubated for 10 mins in presence of varying levels of ATP by double reciprocal plot analysis; conditions: dose 2-4 µM
Target sequence in this assay (P49841 whole entry, looked up): as the sequence (P49841 whole entry) above

[22] = target: T1, Glycogen synthase kinase-3 beta; assay: Irreversible inhibition of recombinant human GSK-3beta preincubated for upto 10 mins by double reciprocal plot analysis; conditions: time min <=10, TDE = time-dependent effect
Outline: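 Irreversibility tested in the Kinase-Glo GSK-3β assay. Inhibitor at 6.25 and 12.5 μM was preincubated with enzyme for 0, 5 or 10 min. Each point is the mean of two separate experiments done in triplicate.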
Target sequence in this assay (P49841 whole entry, looked up): as the sequence (P49841 whole entry) above

[23] = Thiol reactivity of compound with mercaptoethanol measured after 24 hrs by 1H-NMR analysis; format: physicochemical
[24] = target: T1, Glycogen synthase kinase-3 beta; assay: Non-competitive inhibition of recombinant human GSK-3beta at 2 to 4 uM using varying concentration of GS-2 as substrate incubated for 10 mins in presence of ATP by double reciprocal plot analysis; conditions: dose 2-4 µM
Target sequence in this assay (P49841 whole entry, looked up): as the sequence (P49841 whole entry) above

| IC50 [4] | inhibition [5] | Compound | IC50 [1] | IC50 [2] | IC50 [3] | IC50 [6] | also measured |
| --- | --- | --- | --- | --- | --- | --- | --- |
| 15 µM | 20% | C=CC(=O)N1C(=O)CC(c2ccc(C(F)(F)F)cc2)Sc2ccccc21 (stereo not drawn) | 76.3 µM | 47.6 µM | 38.6 µM | 106 µM |  |
| 7.5 µM | 50.7% | C=CC(=O)N1C(=O)CC(c2ccc([N+](=O)[O-])cc2)Sc2ccccc21 (stereo not drawn) | 91.5 µM | 34.8 µM | 37.6 µM | 107 µM |  |
| 4.9 µM |  | C=CC(=O)N1C(=O)CC(c2cccs2)Sc2ccccc21 (stereo not drawn) | 557 µM | 659 µM | 765 µM | 695 µM | inhibition [7]: 18.8%; inhibition [8]: 0%; inhibition [9]: 7.8%; inhibition [10]: 3.1%; inhibition [11]: 22%; inhibition [12]: 0%; inhibition [13]: 0%; inhibition [14]: 26.3%; inhibition [15]: 0%; inhibition [16]: 0% |
| 4.8 µM | 30% | C=CC(=O)N1C(=O)CC(c2ccc(C)cc2)Sc2ccccc21 (stereo not drawn) | 87.6 µM | 75.5 µM | 37.3 µM | 94.4 µM |  |
| 17 µM |  | C=CC(=O)N1C(=O)CCSc2ccccc21 | 565 µM | 581 µM | 22.4 µM | 44.8 µM |  |
| 5.8 µM | 13.4% | C=CC(=O)N1C(=O)CC(c2ccc(-c3ccccc3)cc2)Sc2ccccc21 (stereo not drawn) | 97.5 µM | 56.3 µM | 57.7 µM | 118 µM |  |
| 2.5 µM | 61.8% | C=CC(=O)N1C(=O)CC(c2ccccc2Cl)Sc2ccccc21 (stereo not drawn) | 80.3 µM | 50.4 µM | 33.8 µM | 91.4 µM |  |
| 6.7 µM | 46.7% | C=CC(=O)N1C(=O)CC(c2ccc(Cl)cc2)Sc2ccccc21 (stereo not drawn) | 82.4 µM | 18.4 µM | 22.6 µM | 95.7 µM | inhibition [7]: 88.3%; viability at 24 h, up to 50 µM [17]: > 80%; inhibition [8]: 0%; inhibition [9]: 0%; inhibition [10]: 0%; inhibition [11]: 7%; inhibition [12]: 11.1%; viability at 24 h, up to 50 µM [18]: > 80%; IC50 [19]: 48.3 µM; inhibition [13]: 8%; inhibition [14]: 14%; inhibition [15]: 7.4%; inhibition [16]: 73.9% |
| 15 µM |  | C=CC(=O)N1C(=O)CC(c2ccc(N3CCOCC3)cc2)Sc2ccccc21 (stereo not drawn) | 65 µM | 56.2 µM | 42.4 µM | 98 µM |  |
| > 100 µM |  | C=CC(=O)Nc1ccc(C2CC(=O)Nc3ccccc3S2)cc1 (stereo not drawn) |  |  |  |  |  |
| 2.8 µM | 32% | C=CC(=O)N1C(=O)CC(c2ccccc2C(F)(F)F)Sc2ccccc21 (stereo not drawn) | 84.4 µM | 50.3 µM | 35.2 µM | 96.4 µM |  |
| > 100 µM |  | CCC(=O)N1C(=O)CC(c2cccs2)Sc2ccccc21 (stereo not drawn) |  |  |  |  |  |
|  |  | Cc1ccc(C(=O)Nc2ccc(CN3CCN(C)CC3)c(C(F)(F)F)c2)cc1C#Cc1cnc2cccnn12 |  |  |  |  | IC50 [20]: 0.0007 µM |
| 6.2 µM | 92.9% | C=CC(=O)N1C(=O)CC(c2ccc(C#N)cc2)Sc2ccccc21 (stereo not drawn) | 88.7 µM | 84.5 µM | 62.4 µM | 115 µM |  |
| 6.6 µM |  | C=CC(=O)N1C(=O)CC(c2ccccc2)Sc2ccccc21 (stereo not drawn) | 85.9 µM | 74 µM | 35.5 µM | 97.4 µM | inhibition [7]: 0%; inhibition [21]: Active; inhibition [8]: 0%; inhibition [9]: 2.7%; inhibition [10]: 0%; inhibition [12]: 6.5%; inhibition [22]: Tde; Drug metabolism [23]: Metabolite_Detected; inhibition [24]: Active; inhibition [14]: 26.9%; inhibition [15]: 1.7%; inhibition [16]: 0% |
| 6.4 µM | 33.4% | C=CC(=O)N1C(=O)CC(c2ccc(Br)cc2)Sc2ccccc21 (stereo not drawn) | 106 µM | 51.3 µM | 59.4 µM | 126 µM |  |
|  |  | [Cl-].[Li+] [CHLOROLITHIUM] |  |  | 5320 µM |  | IC50 [19]: 42500 µM |
| 4 µM |  | C=CC(=O)N1C(=O)CC(c2cccc(Cl)c2)Sc2ccccc21 (stereo not drawn) | 77.5 µM | 47.1 µM | 31.7 µM | 93.1 µM |  |
| > 100 µM |  | C=CC(=O)NCCN1C(=O)CC(c2ccccc2)Sc2ccccc21 (stereo not drawn) |  |  |  |  |  |
| 6 µM |  | C=CC(=O)N1C(=O)CC(c2ccc(C(=O)OC)cc2)Sc2ccccc21 (stereo not drawn) | 79.6 µM | 89.6 µM | 24.4 µM | 102 µM | viability at 24 h, up to 50 µM [17]: > 80%; viability at 24 h, up to 50 µM [18]: > 80%; IC50 [19]: 93.1 µM |
| 20 µM |  | C=CC(=O)N1C(=O)CC(C)Sc2ccccc21 (stereo not drawn) | 730 µM | 837 µM | 227 µM | 199 µM |  |
| 6.2 µM |  | C=CC(=O)N1C(=O)CC(c2ccc(OC)cc2)Sc2ccccc21 (stereo not drawn) | 83.2 µM | 43.2 µM | 32.9 µM | 92.1 µM |  |
